Data from ChEMBL document CHEMBL1641407, “Imidazo[4,5-d]thiazolo[5,4-b]pyridine based inhibitors of IKK2: synthesis, SAR, PK/PD and activity in a preclinical model of rheumatoid arthritis” (Bioorg Med Chem Lett, 2011).

What was measured:
[1] = tested on: Blood; assay: Antiinflammatory activity in mouse whole blood assessed as inhibition of LPS-induced TNFalpha release treated for 5 mins before LPS challenge measured after 6 hrs by ELISA; format: functional, tissue-based
[2] = tested on: Canis familiaris; assay: Total AUC in dog at 2 mg/kg, iv; format: ADME, organism-based, Canis lupus familiaris; set-up: time AUCmax, dose 2 mg/kg, route intravenous; details: in vivo
Method in brief: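 Dogs received the compound intravenously only, in PEG400:water 80:20. Total plasma exposure (AUC_tot) is reported in nM h.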

[3] = Volume of distribution at steady state in dog at 2 mg/kg, iv; format: ADME, organism-based, Canis lupus familiaris; set-up: dose 2 mg/kg, route intravenous; details: in vivo, read-out: Vdss
Method in brief: (§1)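 Dog pharmacokinetics, iv dosing only, in vehicle PEG400:water 80:20.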

[4] = Volume of distribution at steady state in rat at 2 mg/kg, iv and 10 mg/kg, po; format: ADME, organism-based; details: in vivo, read-out: Vdss
[5] = Clearance in dog at 2 mg/kg, iv; format: ADME, organism-based, Canis lupus familiaris; set-up: dose 2 mg/kg, route intravenous; details: in vivo; method in brief: as §1
[6] = tested on: Blood; assay: Antiinflammatory activity in human whole blood assessed as inhibition of LPS-induced TNFalpha release treated for 5 mins before LPS challenge measured after 6 hrs by ELISA; format: functional, tissue-based
[7] = Clearance in mouse at 2 mg/kg, iv and 10 mg/kg, po; format: ADME, organism-based; details: in vivo
[8] = Clearance in rat at 2 mg/kg, iv and 10 mg/kg, po; format: ADME, organism-based; details: in vivo
[9] = Mean residence time in rat at 2 mg/kg, iv and 10 mg/kg, po; format: ADME, organism-based; details: in vivo
[10] = Mean residence time in mouse at 2 mg/kg, iv and 10 mg/kg, po; format: ADME, organism-based; details: in vivo
[11] = Half life in mouse at 2 mg/kg, iv and 10 mg/kg, po; format: ADME, organism-based; details: in vivo
[12] = Tmax in mouse at 2 mg/kg, iv and 10 mg/kg, po; format: ADME, organism-based; details: in vivo
[13] = Tmax in rat at 2 mg/kg, iv and 10 mg/kg, po; format: ADME, organism-based; details: in vivo
[14] = Cmax in mouse at 2 mg/kg, iv and 10 mg/kg, po; format: ADME, organism-based; details: in vivo
[15] = Oral bioavailability in rat at 10 mg/kg; format: ADME, organism-based; details: in vivo
[16] = tested on: PBMC; assay: Antiinflammatory activity in human PBMC assessed as inhibition of LPS-induced TNFalpha release treated for 5 mins before LPS challenge measured after 6 hrs by ELISA; format: functional, cell-based
Method in brief: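 PBMCs purified from heparinized healthy-volunteer blood by Ficoll-Hypaque gradient and suspended at 5 × 10⁶/mL in RPMI with 10% FBS. Cells preincubated with compound (0.2% DMSO) for 5 min at room temperature. LPS added from a 200 ng/mL stock, then 6 h at 37 °C. Medium TNF-α measured by ELISA. IC50 by linear regression.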

[17] = biological target: T1, Inhibitor of nuclear factor kappa-B kinase subunit beta (Homo sapiens, UniProt O14920); assay: Inhibition of IKK2
T1 sequence (O14920 whole entry): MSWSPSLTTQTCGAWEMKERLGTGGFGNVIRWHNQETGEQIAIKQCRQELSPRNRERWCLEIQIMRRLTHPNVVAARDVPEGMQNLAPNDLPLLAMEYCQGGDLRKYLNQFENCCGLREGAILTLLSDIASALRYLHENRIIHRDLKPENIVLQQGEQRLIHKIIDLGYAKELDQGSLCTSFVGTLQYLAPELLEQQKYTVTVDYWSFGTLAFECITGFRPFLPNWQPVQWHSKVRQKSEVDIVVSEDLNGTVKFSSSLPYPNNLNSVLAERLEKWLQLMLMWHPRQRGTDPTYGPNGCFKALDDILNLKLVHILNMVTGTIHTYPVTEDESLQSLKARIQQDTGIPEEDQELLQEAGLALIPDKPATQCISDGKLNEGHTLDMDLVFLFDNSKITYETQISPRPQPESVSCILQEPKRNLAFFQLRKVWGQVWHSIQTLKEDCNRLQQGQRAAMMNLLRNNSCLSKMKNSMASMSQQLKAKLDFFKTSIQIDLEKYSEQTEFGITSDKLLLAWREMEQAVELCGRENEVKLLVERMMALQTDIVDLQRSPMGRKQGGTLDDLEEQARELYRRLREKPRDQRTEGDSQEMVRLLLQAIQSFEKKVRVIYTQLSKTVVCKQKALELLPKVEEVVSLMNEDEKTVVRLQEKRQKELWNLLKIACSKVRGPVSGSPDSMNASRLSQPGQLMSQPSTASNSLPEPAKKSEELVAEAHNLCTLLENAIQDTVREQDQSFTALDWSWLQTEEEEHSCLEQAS
Method in brief: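 IKK-2 added at room temperature to 50 µg/mL GST-IκBα with ATP in 25 mM Tris·HCl, pH 7.5, containing MgCl₂, phosphate salts, NaCl, KCl, 1 mM DTT, 5% glycerol and BSA. Stopped after 60 min with 33 mM EDTA. Phospho-IκBα read by fluorescence-polarization competition between an anti-phospho-IκBα antibody and a fluorescein-labelled phosphopeptide.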

[18] = tested on: Mus musculus; assay: Antiinflammatory activity in BALB/c mouse assessed as inhibition of LPS-induced TNFalpha release at 100 mg/kg, po administered for 5 hrs before LPS challenge measured after 6.5 hrs post dose by ELISA; format: functional
Method in brief: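 BALB/c female mice, 6–8 weeks old, n = 7–8 per treatment. Compounds given by oral gavage at 30 and 100 mg/kg in PEG400/HCl/Tween80/water; controls received vehicle alone. Five hours later, E. coli O111:B4 LPS 50 µg/kg ip. Serum collected 90 min after LPS, TNF-α measured by ELISA. Drug exposure sampled 6.5 h post-dose. Mean ± standard error.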

[19] = tested on: Mus musculus; assay: Antiarthritic activity in mouse assessed as decrease in collagen-induced arthritis at 60 mg/kg, po BID administered at time of second collagen challenge on day 25 measured on day 42; format: functional
Method in brief: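 Collagen-induced arthritis in mice, n = 14–15 per group. Collagen priming injection on day 1, second collagen injection on day 25. Dosing 60 mg/kg by oral gavage twice daily, or vehicle, starting at the second injection. Read-out is the average gross clinical score per treatment group.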

[20] = biological target: Serine/threonine-protein kinase 16 (Homo sapiens) (UniProt O75716); assay: Residual activity at STK16 at 10 uM relative to control
Serine/threonine-protein kinase 16 (Homo sapiens), sequence (O75716 whole entry): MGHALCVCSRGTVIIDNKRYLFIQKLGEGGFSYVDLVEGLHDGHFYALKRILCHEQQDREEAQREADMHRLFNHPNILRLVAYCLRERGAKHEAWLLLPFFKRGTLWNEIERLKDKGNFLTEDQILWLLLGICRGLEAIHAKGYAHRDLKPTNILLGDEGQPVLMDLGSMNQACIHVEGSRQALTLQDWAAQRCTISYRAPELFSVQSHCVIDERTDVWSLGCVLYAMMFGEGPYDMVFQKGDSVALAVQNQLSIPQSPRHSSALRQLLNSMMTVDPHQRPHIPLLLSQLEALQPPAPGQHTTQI

IC50 [1]: 1000 nM | AUC [2]: 1980 nM | Vd [3]: 3.1 L/kg | Vd [4]: 2.3 L/kg | clearance [5]: 43 mL/min/kg | IC50 [6]: 2000 nM | clearance [7]: 62 mL/min/kg | clearance [8]: 63 mL/min/kg | MRT [9]: 2.1 h | MRT [10]: 2.9 h | half-life [11]: 1.9 h | Tmax [12]: 0.5 h | Tmax [13]: 2 h | Cmax [14]: 1330 nM | bioavailability [15]: 88% | IC50 [17]: 19 nM | residual activity [20]: < 10%
SMILES: CCNc1nc2sc(-c3cccc([C@H](C)NC(C)=O)c3)nc2c2c1ncn2C
IC50 [16]: 220 nM | inhibition in vivo at 100 mg/kg [18]: 75% | inhibition in vivo at 60 mg/kg [19]: 80%
